Data from ChEMBL document CHEMBL3877283, “Antitubercular activity of 1,2,3-triazolyl fatty acid derivatives” (Eur J Med Chem, 2017).
In brackets after ≈: the same amount, converted by molar mass.

Experiments:
[1] = Cytotoxicity against African green monkey Vero cells at 4.75 ug/ml measured after 48 hrs by neutral red assay; format: toxicity, cell-based; conditions: chlorocebus sabaeus
Outline: (§1)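 Vero (African green monkey kidney) cells were seeded at 25,000 cells/well and grown 24 h. Compounds were then added, with DMSO as vehicle control and doxorubicin as positive control, and incubated 48 h. Viable cells were counted by neutral red uptake. Highest concentration tested was 4.75 μg/mL. IC50 was read from logarithmic plots of growth inhibition versus concentration.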

[2] = tested on: Mycobacterium tuberculosis; experiment: Inhibition of Mycobacterium tuberculosis InhA assessed as remaining activity at 20 uM using trans-2-dodecenoyl-coenzyme A as substrate relative to control
Outline: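 Wild-type InhA (100 nM) started the reaction with 25 μM trans-2-dodecenoyl-CoA, 250 μM NADH and 20 μM inhibitor in 30 mM PIPES, 150 mM NaCl, pH 6.8. Initial velocity was compared with an inhibitor-free control; remaining activity is vi/v0.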

[3] = tested on: Mycobacterium tuberculosis; experiment: Antimycobacterial activity against Mycobacterium tuberculosis H37Rv measured after 5 days by MTT dye based two-fold microdilution method; format: functional; conditions: 120 h
Outline: (§2)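 Two-fold serial dilution in 96-well plates in Middlebrook 7H9 with 10% ADS and 1% glycerol (7H9-ADS-G). DMSO stocks were diluted to a top concentration of 100 μg/mL and down to 0.8 μg/mL, run in duplicate. Wells received mid-log bacilli in 7H9-ADS-G, incubated 5 days at 37 °C, then MTT for 24 h. MIC is the lowest concentration blocking yellow-to-purple change. Rifampicin was the control.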

[4] = Inhibition of Staphylococcus aureus FabI using t-o-NAC-thioester as substrate by spectrophometric method
[5] = Cytotoxicity against African green monkey Vero cells measured after 48 hrs by neutral red assay; format: toxicity, cell-based; conditions: African green monkey (Chlorocebus sabaeus); outline: as §1
[6] = tested on: Mycobacterium tuberculosis; experiment: Antimycobacterial activity against Mycobacterium tuberculosis H37Rv ATCC 27294 measured after 10 days by broth dilution method; format: functional; conditions: H37Rv ATCC 27294, 240 h
[7] = tested on: Mycobacterium tuberculosis; experiment: Antimycobacterial activity against Mycobacterium tuberculosis isolate 304 measured after 5 days by MTT dye based two-fold microdilution method; format: functional; conditions: isolate 304, 120 h; outline: as §2
[8] = tested on: Mycobacterium tuberculosis; experiment: Antimycobacterial activity against Mycobacterium tuberculosis isolate 51 measured after 5 days by MTT dye based two-fold microdilution method; format: functional; conditions: isolate 51, 120 h; outline: as §2
[9] = tested on: Mycobacterium tuberculosis; experiment: Antimycobacterial activity against Mycobacterium tuberculosis isolate 164 measured after 5 days by MTT dye based two-fold microdilution method; format: functional; conditions: isolate 164, 120 h; outline: as §2
[10] = Therapeutic index, ratio of IC50 for cytotoxicity against African green monkey Vero cells to MIC for antimycobacterial activity against Mycobacterium tuberculosis H37Rv; format: cell-based; conditions: read-out: TI
Outline: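 Vero cells were seeded at 25,000/well, grown 24 h, then exposed to compound for 48 h, with a maximum of 4.75 μg/mL and DMSO as vehicle. Viability was read by neutral red uptake. IC50 came from log plots of growth inhibition versus concentration. The index is cytotoxic IC50 divided by MIC against H37Rv from the MTT microdilution assay.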

[11] = tested on: Mycobacterium tuberculosis; experiment: Antimycobacterial activity against Mycobacterium tuberculosis isolate 598 measured after 5 days by MTT dye based two-fold microdilution method; format: functional; conditions: isolate 598, 120 h; outline: as §2

| Compound | Activity [1] | MIC [3] [µM] | other results |
| --- | --- | --- | --- |
| CCCCCc1cn(CC(=O)OCC)nn1 | Non-Toxic | 111 (≈ 25 µg/mL) | Activity [2]: 73.2% |
| CCCCCCCCn1cc(CO)nn1 | Non-Toxic | 473 (≈ 99.9 µg/mL) | – |
| CCCCCCCCn1cc(C(=O)OC)nn1 | Non-Toxic | 52 (≈ 12.4 µg/mL) | – |
| CCCCCCCCCCc1cn(CCCC(=O)OCC)nn1 | Non-Toxic | 309 (≈ 100 µg/mL) | – |
| CCCCCCCCCCn1cc(C(=O)OC)nn1 | Non-Toxic | 23 (≈ 6.15 µg/mL) | – |
| CCCCCCCCc1cn(CCC(=O)OCC)nn1 | Non-Toxic | 22 (≈ 6.19 µg/mL) | – |
| CCCCCc1cn(CCCCCC(=O)OCC)nn1 | Non-Toxic | 22 (≈ 6.19 µg/mL) | – |
| CCCCCCCCCCCCCc1cn(CC(=O)OCC)nn1 | Non-Toxic | 296 (≈ 99.9 µg/mL) | – |
| CCCCCC/C=C\CCCCCCCC(=O)O [PALMITOLEIC ACID] | – | – | IC50 [4]: 40 µM |
| CCCCC/C=C\C/C=C\CCCCCCCC(=O)O [LINOLEIC ACID] | – | – | IC50 [4]: 40 µM |
| CCCCCCCCc1cn(CCCC(=O)OCC)nn1 | Non-Toxic | 21 (≈ 6.2 µg/mL) | – |
| CCCCCCCCCCn1cc(CO)nn1 | Non-Toxic | 209 (≈ 50 µg/mL) | – |
| CCCCCCCCCCc1cn(CCCCC(=O)OCC)nn1 | Non-Toxic | 37 (≈ 12.5 µg/mL) | – |
| CCCCCc1cn(CCCCC(=O)OCC)nn1 | Non-Toxic | 23 (≈ 6.15 µg/mL) | – |
| CCCc1cn(CC(=O)OCC)nn1 | Non-Toxic | 505 (≈ 99.6 µg/mL) | Activity [2]: 69% |
| COc1cccc2c1C(=O)c1c(O)c3c(c(O)c1C2=O)C[C@@](O)(C(=O)CO)C[C@@H]3O[C@H]1C[C@H](N)[C@H](O)[C@H](C)O1 [DOXORUBICIN] | – | – | IC50 at 48 h [5]: 14 µM |
| CCCCCCCC/C=C\CCCCCCCC(=O)O [OLEIC ACID] | – | – | IC50 [4]: 40 µM |
| CCCCCCCCCCCCCCCCO [CETYL ALCOHOL] | – | – | MIC [6]: 5 µg/mL |
| CCCCCCCCCCCCCn1cc(CO)nn1 | Non-Toxic | 44 (≈ 12.4 µg/mL) | – |

| Compound | Activity [1] | MIC [3] [µM] | other results |
| --- | --- | --- | --- |
| CCCc1cn(CCCCCC(=O)OCC)nn1 | Non-Toxic | 394 (≈ 99.8 µg/mL) | – |
| CCCCC/C=C\C/C=C\C/C=C\C/C=C\CCCC(=O)O [ARACHIDONIC ACID] | – | – | IC50 [4]: 40 µM |
| CCCCCCCCCCc1cnnn1CC(=O)OCC | Non-Toxic | 84 (≈ 24.8 µg/mL) | – |
| CCCCCCCCCCCCCCCc1cn(CC(=O)OCC)nn1 | Non-Toxic | 17 (≈ 6.21 µg/mL) | – |
| CCCCCCCCCCn1cc(C(=O)O)nn1 | Non-Toxic | 20 (≈ 5.07 µg/mL) | – |
| CCCCCCCCCCCCCCO [MYRISTYL ALCOHOL] | – | – | MIC [6]: 5 µg/mL |
| CCCCCCCCn1cc(C(=O)O)nn1 | Non-Toxic | 14 (≈ 3.15 µg/mL) | – |
| CCCCCCCCCCO [DECANOL] | – | – | MIC [6]: 800 µM |
| CCCCCCCCc1cn(CC(=O)OCC)nn1 | – | 1.9 (≈ 0.508 µg/mL) | MIC [7]: 1.9 µM (≈ 0.508 µg/mL); MIC [8]: 0.45 µM (≈ 0.12 µg/mL); Activity [2]: 90.1%; MIC [9]: 1.9 µM (≈ 0.508 µg/mL); selectivity ratio [10]: > 10; MIC [11]: 1.9 µM (≈ 0.508 µg/mL); IC50 at 48 h [5]: > 17.8 µM |
| CCCCCCCCc1cn(CCCCC(=O)OCC)nn1 | Non-Toxic | 40 (≈ 12.4 µg/mL) | – |
| CCCCCCCCc1cn(CCCCCC(=O)OCC)nn1 | Non-Toxic | 309 (≈ 100 µg/mL) | – |
| CCCCCc1cn(CCCC(=O)OCC)nn1 | Non-Toxic | 12 (≈ 3.04 µg/mL) | – |
| CCCCCCCCc1cnnn1CC(=O)OCC | Non-Toxic | 93 (≈ 24.9 µg/mL) | – |
| CC/C=C\C/C=C\C/C=C\CCCCCCCC(=O)O [LINOLENIC ACID] | – | – | IC50 [4]: 40 µM |
| CCCCCCCCCCCCCn1cc(C(=O)OC)nn1 | Non-Toxic | 323 (≈ 100 µg/mL) | – |
| CCCCCCCCCCc1cn(CCC(=O)OCC)nn1 | Non-Toxic | 20 (≈ 6.19 µg/mL) | – |
| CCCCCCCCCCc1cn(CC(=O)OCC)nn1 | – | 1.7 (≈ 0.502 µg/mL) | Activity [2]: 99.3%; selectivity ratio [10]: > 10; IC50 at 48 h [5]: > 16.1 µM |
| CCCCCCCCCCCCO [DODECANOL] | – | – | MIC [6]: 5 µg/mL |
